Screening results (PubChem BioAssay)
SIAE primary: blocks human sialic acid acetylesterase | Q9HAT2 | SIAE FP-Rh probe binding, fluorescence polarization | inhibition, % at 9.66 µM | 370,000 compounds, 0.69% hits;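 active means inhibition above a cutoff: mean of compounds within the control limits plus 3 SD of those, cut at about 17% in these data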;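 further: 0% = plate median of compound wells and 100% = probe without SIAE protein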
Target sequence (Q9HAT2 whole entry, looked up): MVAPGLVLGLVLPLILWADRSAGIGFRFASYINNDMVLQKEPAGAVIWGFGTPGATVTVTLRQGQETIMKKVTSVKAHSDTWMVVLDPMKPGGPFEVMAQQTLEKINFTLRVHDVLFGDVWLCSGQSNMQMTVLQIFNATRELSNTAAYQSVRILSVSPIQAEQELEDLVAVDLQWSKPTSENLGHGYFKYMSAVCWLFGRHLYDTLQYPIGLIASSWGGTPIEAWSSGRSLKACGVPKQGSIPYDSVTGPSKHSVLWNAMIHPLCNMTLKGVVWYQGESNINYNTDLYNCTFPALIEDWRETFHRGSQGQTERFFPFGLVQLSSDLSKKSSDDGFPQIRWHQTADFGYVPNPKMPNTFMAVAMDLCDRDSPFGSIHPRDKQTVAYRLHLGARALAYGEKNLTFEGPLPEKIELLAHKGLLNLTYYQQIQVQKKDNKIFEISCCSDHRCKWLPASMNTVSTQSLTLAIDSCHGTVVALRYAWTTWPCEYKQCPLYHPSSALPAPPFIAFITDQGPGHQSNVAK
mABHD4 FP: inhibitors of mouse ABHD4. Q8VD66. 370,000 compounds, 0.54% hits. purified mABHD4, FP-Rh probe fluorescence polarization. AID 720543. inhibition, % at 8.92 µM;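 active means inhibition exceeding the mean over every tested compound plus 3 SD, cut at about 30% in these data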;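 further: 0% = plate median of compound wells and 100% = S159A mutant with DMSO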
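Assay system: mouse ABHD4 enzyme, wild type / Also added: fluorescent activity-based probe FP-Rh / Doses: single nominal dose of 8.92 µM, 0.89% DMSO final / Timing: 45 min compound pre-incubation plus 60 min probe step, 25 °C / Signal: FP readout, ex 525 nm / em 598 nm / Control set: S159A mutant/DMSO as 100%, compound-well median as 0%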
HTRA1 inhibitor: HTRA1 (human) protease inhibition. Q92743. inhibition, % at 5.96 µM. recombinant HTRA1, FP-rhodamine activity-based probe, fluorescence polarization. 340,000 compounds, 0.5% hits; in the data active means inhibition above about 36%;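 further: 0% = enzyme with DMSO and 100% = wells lacking enzyme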
TCR CD3 inh: inhibitors of human TCR-CD3 interaction; AID 651800; inhibition, % at 9.4 µM; 360,000 compounds, 0.37% hits; TAMRA-labeled TCR probe fluorescence, biochemical; in the data active means inhibition above about 19%;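 further: recombinant mutant TCR 2C K166C tagged with TAMRA read by polarization; 0% = receptor in buffer alone and 100% = receptor with positive control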
PME-1 inh: blocks human protein phosphatase methylesterase 1. Q9Y570. recombinant PME-1, FP-Rh probe fluorescence polarization. inhibition, % at 5.9 µM. 320,000 compounds, 0.53% hits;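 active means inhibition above the campaign mean of all compounds plus 3 SD, cut at about 26% in these data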;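 further: competitive labeling of PME-1 active site by serine hydrolase directed probe; 0% = PME-1 with DMSO and 100% = wells lacking PME-1 enzyme; inhibitors block probe labeling so polarization falls and inhibition rises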
Fam108B inh: blocks mouse Fam108B hydrolase in RBBP9 counter-screen. inhibition, % at 9.51 µM. recombinant Fam108B, FP-Rh probe fluorescence polarization. 300,000 compounds, 0.33% hits. AID 1947;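 active means inhibition above the screen mean inhibition plus 3 SD, computed separately per campaign, cut at about 18% in these data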;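 further: inhibitors lower polarization as less probe binds the enzyme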
ABHD4 confirm: ABHD4 (mouse) inhibition, FP confirmation. 1,800 compounds, 55% hits. shares compounds with mABHD4 FP. purified mABHD4, FP-Rh probe fluorescence polarization. inhibition, % at 8.92 µM;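 active means mean inhibition across replicates above the hit cutoff set in the primary screen, cut at about 30% in these data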;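 further: 0% = wild-type ABHD4 with DMSO and 100% = catalytically dead S159A mutant with DMSO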
Starred values were filed as active, the others as inactive. Compounds with a hit are over-represented: about 1.8% of the library has one in this group of screens.

Screening CCCC(=O)Nc1nc(C)c(-c2csc(Nc3cc(OC)ccc3OC)n2)s1 returned SIAE primary 3, mABHD4 FP 32*, HTRA1 inhibitor 30, TCR CD3 inh 0, PME-1 inh 20, Fam108B inh 10 and ABHD4 confirm 58*.
`CC1CCCC(C)N1C(=O)COC(=O)CCC(=O)c1cccs1` (configuration not stated) gave SIAE primary 5, mABHD4 FP 60*, HTRA1 inhibitor -2, TCR CD3 inh 9 and ABHD4 confirm -7.
For COc1ccc(NC(=S)Nc2ccc(N)c([N+](=O)[O-])c2)cc1 the results were SIAE primary 2, mABHD4 FP 34*, HTRA1 inhibitor 36, TCR CD3 inh -2, PME-1 inh 15, Fam108B inh 1 and ABHD4 confirm 8.
CCC1CCc2sc(C(=O)OCC(=O)N(CCOC)c3c(N)n(Cc4ccccc4)c(=O)[nH]c3=O)cc2C1 (configuration not stated) was read as SIAE primary 6, mABHD4 FP 5, HTRA1 inhibitor -50, TCR CD3 inh 1, PME-1 inh -10 and Fam108B inh -2.
Screening Oc1ccc(CN2CCN(c3ccccc3)CC2)c2cccnc12 returned HTRA1 inhibitor 29, PME-1 inh -2 and Fam108B inh 3.
COC(=O)C1CN(Cc2ccc(F)cc2)CCS(=O)(=O)N1Cc1cn(Cc2ccccc2)nn1 (configuration not stated) was read as SIAE primary -2 and mABHD4 FP 8.
C[C@@H]1O[C@@H](OC[C@H]2O[C@@H](Oc3c(-c4ccc(O)c(O)c4)oc4cc(O)cc(O)c4c3=O)[C@H](O)[C@@H](O)[C@@H]2O)[C@H](O)[C@H](O)[C@H]1O was read as SIAE primary 9, mABHD4 FP 13, HTRA1 inhibitor -7, TCR CD3 inh 2, PME-1 inh -9 and Fam108B inh -6.
Oc1cccc(-c2nnc(-c3cccc(O)c3)nn2)c1 was read as SIAE primary -1, mABHD4 FP 42*, HTRA1 inhibitor -1, TCR CD3 inh 3 and ABHD4 confirm 60*.
`O=C(O)CN1C(=O)/C(=C2\SC(=S)N(C(Cc3ccccc3)C(=O)O)C2=O)c2ccccc21` (configuration not stated) gave SIAE primary 2, mABHD4 FP 56*, HTRA1 inhibitor -3, TCR CD3 inh -17, PME-1 inh 3, Fam108B inh -2 and ABHD4 confirm 45*.
For O=C(CNc1ccc2ccccc2c1)N/N=C/c1ccccn1 the results were SIAE primary 15, mABHD4 FP 39*, TCR CD3 inh -2, PME-1 inh 11, Fam108B inh 1 and ABHD4 confirm 12.
`O=C(CNC(=O)C1CCCCC1)OCC(=O)c1cccc(Cl)c1` gave SIAE primary -3, mABHD4 FP -4, HTRA1 inhibitor -7 and TCR CD3 inh -2.
CCc1cc(C(=O)Nc2ccc(S(=O)(=O)NC3=NCCCCC3)cc2)sc1C was read as SIAE primary -6, mABHD4 FP -5, HTRA1 inhibitor -23, TCR CD3 inh 2, PME-1 inh -7 and Fam108B inh -3.
O=C(O)c1[nH]c2ccccc2c1C(c1c(F)cccc1Cl)c1c(C(=O)O)[nH]c2ccccc12 was read as SIAE primary 5, mABHD4 FP 42*, HTRA1 inhibitor -3, TCR CD3 inh 10, PME-1 inh -1, Fam108B inh -1 and ABHD4 confirm 50*.
Screening CCOc1cccc(/C=C(/C#N)c2nc3ccccc3[nH]2)c1OCC(=O)O returned SIAE primary -5, mABHD4 FP -1, HTRA1 inhibitor -3, TCR CD3 inh 6, PME-1 inh -1 and Fam108B inh 4.
For O=C(NN=Cc1ccc(O)cc1O)c1ccccc1NS(=O)(=O)c1cccs1 the results were SIAE primary 9, mABHD4 FP 33*, HTRA1 inhibitor 20, TCR CD3 inh 18 and ABHD4 confirm 36*.
Screening NS(=O)(=O)c1ccc(CCNC(=O)C2(S(=O)(=O)c3ccc(Cl)cc3)CC2)cc1 returned SIAE primary 2, mABHD4 FP 3, HTRA1 inhibitor 2, TCR CD3 inh 4, PME-1 inh -3 and Fam108B inh -6.
`Cn1cccc1C(=O)N1CCN(S(=O)(=O)c2ccc(C(C)(C)C)cc2)CC1` gave SIAE primary 0 and mABHD4 FP 3.
Cc1ccc(C(=O)/C=C/c2ccc(-c3ccccc3[N+](=O)[O-])o2)cc1 was read as SIAE primary -2, mABHD4 FP 36*, HTRA1 inhibitor 13, TCR CD3 inh -8, PME-1 inh 0, Fam108B inh -1 and ABHD4 confirm -3.
Cc1nnc(Nc2ccc(O)cc2)[nH]c1=O was read as SIAE primary 2, mABHD4 FP 43*, HTRA1 inhibitor 9, TCR CD3 inh -6, PME-1 inh 6, Fam108B inh 4 and ABHD4 confirm 24.
COc1ccc(C2C3=C(CC(C)(C)CC3=O)Oc3ncn4nc(-c5cccnc5)nc4c32)cc1 (configuration not stated) was read as SIAE primary -2, mABHD4 FP 30*, HTRA1 inhibitor 2, TCR CD3 inh 3, PME-1 inh -6, Fam108B inh 1 and ABHD4 confirm -13.
`CC(C)c1ccc(NC(=O)Cc2cn(C)c3ccccc23)cc1` gave SIAE primary 3, mABHD4 FP -4, HTRA1 inhibitor -17, TCR CD3 inh 4, PME-1 inh 0 and Fam108B inh 2.
`COc1ccc(S(=O)(=O)N2CCC(NC(=O)c3ccccc3)CC2)cc1` gave SIAE primary 7, mABHD4 FP 39*, HTRA1 inhibitor 3, TCR CD3 inh -6, PME-1 inh 2, Fam108B inh -2 and ABHD4 confirm -7.
Screening COc1ccc(NS(=O)(=O)c2ccc(C)c(C(=O)NNC(=O)c3ccccc3O)c2)cc1 returned SIAE primary 5, mABHD4 FP -16, HTRA1 inhibitor 14, TCR CD3 inh 5, PME-1 inh 0 and Fam108B inh 2.
`COc1cccc(Nc2nc(NCCO)c3ccccc3n2)c1` gave SIAE primary 10, mABHD4 FP 39*, HTRA1 inhibitor 5, TCR CD3 inh -9, PME-1 inh -26, Fam108B inh -2 and ABHD4 confirm 47*.
Cc1nc(C)c(-c2csc(Nc3ccc(O)c(C(=O)O)c3)n2)s1 was read as SIAE primary -12, mABHD4 FP 45*, HTRA1 inhibitor -3, TCR CD3 inh 6 and ABHD4 confirm 31*.
